Measurements gathered from unrelated publications.
Lines come from different studies, so protocols differ.
Cell line: A549
Effect on: cell growth or viability

CC[C@@]1(OC(=O)[C@@H](N)CCSC)C(=O)OCc2c1cc1n(c2=O)Cc2cc3cc4c(cc3nc2-1)OCO4
IC50 (MTT): 85 nM

Nc1cc(Br)c(Br)cc1N
IC50 (72 h): 75000 nM

CC[C@@]1(OC(=O)[C@H](C)N)C(=O)OCc2c1cc1n(c2=O)Cc2cc3cc4c(cc3nc2-1)OCO4
IC50 (MTT): 40 nM

C=CCc1cc(OC)c2c(c1)OCO2
IC50 (SRB): 359000 nM

N#Cc1ccc(CN2C(=O)/C(=N\NC(=O)c3cc4ccccc4[nH]3)c3ccccc32)cc1
IC50: 2130 nM

Cc1cccc(-n2ncc(Cl)c(Cl)c2=O)c1
IC50 (resazurin; 96 h): 1400 nM

COc1ccc2c(c1)[nH]c1c(C)nccc12
IC50 (MTT; 72 h): 19400 nM

N.N.[Cl][Pt][Cl]
IC50 (resazurin; 72 h): 3400 nM

O=C(N/N=C1\C(=O)N(Cc2ccccc2)c2ccc(F)cc21)c1cc2ccccc2[nH]1
IC50: 1410 nM

COc1c2c(cc3c1OCO3)[C@]13C=C[C@H](OC)C[C@@H]1[N@](C2)C[C@H]3OC(=O)c1ccco1
IC50 (WST-1): > 10000 nM

CC[C@H](C)[C@H](N)C(=O)O[C@]1(CC)C(=O)OCc2c1cc1n(c2=O)Cc2cc3cc4c(cc3nc2-1)OCO4
IC50 (MTT): 77 nM

O=C(N/N=C1\C(=O)N(Cc2ccccc2)c2ccc(Cl)cc21)c1cc2ccccc2[nH]1
IC50 (72 h): 1330 nM

CC1=C(O)C(=O)C=C2C1=CC=C1[C@@]2(C)CC[C@@]2(C)[C@@H]3C[C@](C)(C(=O)O)CC[C@]3(C)CC[C@]12C
IC50 (MTT; 48 h): 5340 nM

CC[C@@]1(OC(=O)[C@@H](N)CCCCN)C(=O)OCc2c1cc1n(c2=O)Cc2cc3cc4c(cc3nc2-1)OCO4
IC50 (MTT): 88 nM

O=C(N/N=C1\C(=O)N(Cc2ccccc2)c2ccccc21)c1cc2ccccc2[nH]1
IC50: 1060 nM

CC[C@@]1(OC(=O)C(C)c2ccc(CC(C)C)cc2)C(=O)OCc2c1cc1n(c2=O)Cc2cc3cc4c(cc3nc2-1)OCO4 (stereo partly shown)
IC50 (MTT): > 5000 nM

COc1ccc2c(c1)/C(=N/NC(=O)c1cc3ccccc3[nH]1)C(=O)N2Cc1ccccc1
IC50: 640 nM

CC[C@@]1(OC(=O)[C@@H](N)C(C)C)C(=O)OCc2c1cc1n(c2=O)Cc2cc3cc4c(cc3nc2-1)OCO4
IC50 (MTT): 89 nM

COc1c2c(cc3c1OCO3)[C@]13C=C[C@H](OC)C[C@@H]1[N@](C2)C[C@H]3OC(=O)c1ccc2ccccc2c1
IC50 (WST-1): > 10000 nM
